rRNA inh HTS – selective bacterial rRNA inhibition in E. coli. E. coli WT GFP vs humanized-ribosome RFP mutants, fluorescence, 24 h; stronger effect = lower value; DMSO median 0, no signal -100. GFP signal change (wild-type ribosome), % (no concentration beside the values). 350,000 tested, 1.6% active;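 active = significant combined selectivity score with lowered wild-type GFP, culture density cut under 30%, mutant RFP and density less affected; inactive = any of these conditions unmet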
Cneo AK release – causes C. neoformans cell lysis; adenylate kinase release luminescence, 4 h; normalised: neutral wells 0, clomiphene wells 100; lysis activity, % at 15 µM; 360,000 tested, 0.2% active;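 active = mean lysis activity across replicates of at least 80%, whatever share of replicates individually reach that level; inactive = mean lysis activity below 80%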
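Test system: log-phase Cryptococcus neoformans yeast cells. Input: 5 × 10^6 yeast cells/mL. Medium: fresh YPD growth medium. Doses: single dose. Incubation: static 4 h at 37 °C with compound, 1 h detection. Measured by: luminescent adenylate kinase detection reagent. Read-out: signal increase indicating cell lysis. Benchmarks: Clomiphene.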
PGC1a acetyl inh – PGC1a acetylation modulation, inhibitor mode; U2OS PGC1a acetylation, AlphaScreen anti-acetyl-lysine; with virally co-expressed GCN5 acetyltransferase; inhibition, % at 15.6 µM; 350,000 tested, 0.17% active;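 active = every replicate shows inhibition of at least 40%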;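 also: 0% = neutral control wells and 100% = positive control wells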
Vif imaging – inhibitors of HIV Vif; HEK293T cells, Vif self-association by quenched fluorescence, imaging, 24 h; inhibition, % at 7.49 µM; 340,000 tested, 0.35% active; AID 602346; in the data active = inhibition above about 50%, passing the limit was not always enough
PglD DTNB – PglD (C. jejuni) enzyme inhibition; 360,000 tested, 0.098% active; inhibition, % at 12.5 µM; purified PglD enzyme, DTNB colorimetric CoA detection; AID 602405; in the data active = inhibition above about 16%, passing the limit was not always enough
FGF22 binding – binders of recombinant human FGF22 by thermal shift | Q9HCT0 | SYPRO orange fluorescence; percent of sucrose octasulfate shift, DMSO zero | activity (Tm shift, normalised), % at 9.99 µM | 340,000 tested, 1.5% active;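 active = mean Tm shift, scaled 0 neutral to 100 positive control, at about 1.3% or above, every replicate too, limit read from the data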
Target sequence (Q9HCT0 whole entry, looked up): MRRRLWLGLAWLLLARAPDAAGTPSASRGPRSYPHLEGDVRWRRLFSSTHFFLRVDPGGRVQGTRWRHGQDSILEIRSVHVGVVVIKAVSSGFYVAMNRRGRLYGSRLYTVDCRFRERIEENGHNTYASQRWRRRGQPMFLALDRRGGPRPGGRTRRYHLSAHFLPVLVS
An asterisk follows results filed as active; . = no result given. This is a sample that favours compounds with a hit; in the whole collection about 2.9% have one here.

SMILES	rRNA inh HTS	Cneo AK release	PGC1a acetyl inh	Vif imaging	PglD DTNB	FGF22 binding
NS(=O)(=O)c1ccc(NC(=O)COC(=O)COc2ccc(Cl)cc2)cc1	.	.	.	3.1	.	43.1*
CC(C)(C)N/N=C1\CC(c2ccccc2)Oc2ccccc21 (stereo not drawn)	.	.	.	-6.8	.	.
Cc1ccc(S(=O)(=O)N(C)c2ccc(C)c([N+](=O)[O-])c2)cc1	-22.7	.	-32.0	13.5	.	43.4*
O=C(CN(C(=O)c1csnn1)c1ccc(F)cc1)NCc1ccc2c(c1)OCO2	0.1	3.9	.	74.5*	-9.4	0.8
O=c1[nH]c(C2CCN(S(=O)(=O)c3ccccc3)CC2)nc2c1nnn2Cc1ccc2c(c1)OCCO2	-0.8	-0.5	7.7	-1.2	3.6	-0.3
CC(C)N(C(=O)[C@H]1C[C@H](CC(=O)NCCCN(C)C)C(=O)N2CCc3c([nH]c4cc(CCC(=O)N(C)C)ccc34)[C@]12C)C(C)C	13.7	1.6	8.2	.	0.1	-0.4
Nc1[nH]c(C(=O)c2ccccc2)c(-c2ccccc2Br)c1C(=O)c1ccccc1	-41.1*	.	.	.	.	-0.1
CCOCC(=O)NC1CCc2cc(OC(=O)COCC)c(OC)c(OC)c2-c2ccc(SC)c(=O)cc21 (stereo not drawn)	9.5	.	2.1	95.3*	.	-0.3
CCS(=O)(=O)Nc1ccc2c(c1)C(=O)N(C)C[C@H](OC)[C@@H](C)CN(C(C)=O)[C@H](C)CO2	4.7	8.4	-9.6	.	0.8	-0.4
CCn1cc(CN2CCc3c([nH]c4ccccc34)C2c2cccc(O)c2)c(C)n1 (stereo not drawn)	-4.3	1.3	.	-14.1	6.5	-0.2
COc1cc(NC(=O)c2cccc([N+](=O)[O-])c2)ccc1NC(=O)c1ccco1	.	.	.	-0.6	.	44.0*
CCCC(=O)N1CC2(CCN(C(=O)NC(C)C)CC2)c2c(n(C)c3cc(OC)ccc23)[C@@H]1CO	-2.5	.	.	.	.	.
CCN(CC)S(=O)(=O)c1cccc(-c2nnc(SCC(=O)NC)n2N)c1	12.9	.	.	-7.1	.	43.8*
O=[N+]([O-])c1ccc(/C=N/Nc2nc(NCc3ccccc3)nc(N3CCOCC3)n2)cc1	12.2	.	.	-5.1	.	42.4
CCCNC(=O)N1[C@@H](CO)[C@@H](c2ccccc2)C12CN(C(=O)CC1CC1)C2	1.9	.	-0.9	.	.	-0.1
O=C(NC[C@H]1N[C@H](CO)[C@@H]1c1ccc(C2=CCCC2)cc1)C1CC1	-2.2	.	.	.	.	.
N#CCCn1cc(C(=O)NCc2ccccc2)c(-c2cccs2)n1	5.2	1.6	2.8	-5.8	-0.5	43.0*
N#Cc1ccc(OCC(=O)N2CCN(S(=O)(=O)c3ccc(Cl)s3)CC2)cc1	-19.5*	0.4	.	-15.2	-2.9	-0.2
C[C@@H]1CN([C@H](C)CO)C(=O)c2cc(NC(=O)Cc3ccccc3)ccc2O[C@@H]1CN(C)Cc1ccc(-c2ccccc2)cc1	1.5	.	-4.7	.	.	.
OCC1CCN(Cc2cn(Cc3ccccc3)nc2-c2cc3ccccc3o2)CC1	.	-2.9	-11.8	-8.1	7.6	43.7*
COCC#Cc1cnc2c(c1)C(=O)N([C@@H](C)CO)C[C@H](C)[C@@H](CN(C)Cc1ccccc1F)O2	6.2	-8.4	7.3	.	-0.3	-0.2
COC(=O)[C@H]1[C@H](CO)[C@H]2Cn3c(ccc(-c4ccccc4)c3=O)[C@H]2N1CC1CCCCC1	-3.0	1.1	.	.	-1.7	-0.1
CN(C)CC(=O)N1[C@@H]2Cn3c(cccc3=O)[C@H]1[C@@H](C(=O)NCc1ccccc1)[C@@H]2CO	1.2	2.1	.	.	5.0	0.5
CC1(C)Cc2ccccc2C(CSc2ccccc2C(=O)O)=N1	-24.9*	-1.4	-20.5	-1.4	3.7	.
OCC1CCCN(Cc2cn(Cc3ccccc3)nc2-c2cc3ccccc3o2)C1 (stereo not drawn)	5.1	.	.	8.1	.	43.0*

Bioassay records (PubChem BioAssay)
